Bioassay records as filed in PubChem.
Most compounds without a hit are left out; they make up all but 2.1% or so of the library.
Beta2AR agonist – activates human beta-2 adrenergic receptor causing internalization; P07550; response, % (test concentration not listed); Am2.2-beta2AR cells, FAP receptor internalization, flow cytometry; AID 504454; 340,000 compounds, 0.43% hits;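 active = response above a set limit, near 3 SD of response in nonfluorescent compounds, cut at about 42% in these data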
PfG6PD inh – PfG6PD (Plasmodium falciparum) enzyme inhibition. 350,000 compounds, 0.78% hits. inhibition, % at 20 µM. AID 504690. PfGluPho enzyme, NADPH resazurin-diaphorase fluorescence;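 active = inhibition reaching at least a set limit at 20 µM in the primary screen, cut at about 59% in these data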;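 note: 0% = DMSO wells with substrate and 100% = DMSO wells lacking glucose-6-phosphate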
aDG glyco up – alpha-DG glycosylation activation. 360,000 compounds, 0.22% hits. activation, % at 10 µM. AID 624168. Pro5-aDG cells, alpha-DG glycosylation AlphaScreen (IIH6); 0% Pro5, 100% B10-LARGE cell signal;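 active = activation of at least 8% versus controls, or a plate z-score of at least 8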;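 note: Pro5 are CHO cells carrying HIG-tagged alpha-DG that lacks glycosylation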
HKDC1 inhibitor – inhibitors of human hexokinase HKDC1; recombinant HKDC1, G6PDH/diaphorase resazurin coupled fluorescence; inhibition, % at 20 µM; 340,000 compounds, 0.16% hits; AID 493160;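 active = inhibition above about 35% when tested at 20 µM, limit read from the data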;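 note: plate controls were DMSO wells with enzyme for no effect and DMSO wells lacking enzyme for full effect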
Target sequence (Q2TB90 whole entry, looked up): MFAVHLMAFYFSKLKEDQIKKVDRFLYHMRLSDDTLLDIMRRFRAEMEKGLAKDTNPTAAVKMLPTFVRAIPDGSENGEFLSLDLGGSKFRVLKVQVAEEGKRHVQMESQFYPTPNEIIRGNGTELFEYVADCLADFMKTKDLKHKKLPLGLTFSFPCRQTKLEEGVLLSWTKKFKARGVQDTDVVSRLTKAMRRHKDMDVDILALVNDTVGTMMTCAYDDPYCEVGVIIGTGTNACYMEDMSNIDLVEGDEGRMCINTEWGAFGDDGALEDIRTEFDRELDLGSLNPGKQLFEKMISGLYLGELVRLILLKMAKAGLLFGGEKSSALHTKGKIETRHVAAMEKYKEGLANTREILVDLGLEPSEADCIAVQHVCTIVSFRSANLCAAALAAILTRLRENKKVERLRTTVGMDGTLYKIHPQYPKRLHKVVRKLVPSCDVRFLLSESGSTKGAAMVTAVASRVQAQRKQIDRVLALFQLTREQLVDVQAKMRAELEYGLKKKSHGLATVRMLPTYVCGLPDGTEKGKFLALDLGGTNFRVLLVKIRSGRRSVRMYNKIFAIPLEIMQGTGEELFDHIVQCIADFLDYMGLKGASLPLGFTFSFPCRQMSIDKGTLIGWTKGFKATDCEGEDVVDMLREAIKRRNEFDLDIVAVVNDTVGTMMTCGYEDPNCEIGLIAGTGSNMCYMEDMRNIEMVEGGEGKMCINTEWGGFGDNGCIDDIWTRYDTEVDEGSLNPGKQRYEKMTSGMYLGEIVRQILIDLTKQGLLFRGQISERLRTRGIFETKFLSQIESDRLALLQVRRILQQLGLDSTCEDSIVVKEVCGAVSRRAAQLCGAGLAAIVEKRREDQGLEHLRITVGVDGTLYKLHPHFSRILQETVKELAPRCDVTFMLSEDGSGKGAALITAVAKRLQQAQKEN
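Assay system – recombinant HKDC1 (HK5) hexokinase enzyme, produced in-house · Input – HKDC1 at 5 µg/mL · Reagent – glucose plus 1 mM ATP as hexokinase substrates · Timing – 90 min reaction incubation at room temperature, dark · Measured by – G6PDH/diaphorase-coupled fluorescence, 1 mM NADP, 100 µM resazurin, 525/613 nm · Benchmarks – DMSO-enzyme wells negative, buffer-substituted wells positive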
H9c2 protect – protects H9c2 cardiomyocytes from peroxide injury. 360,000 compounds, 0.63% hits. protection from H2O2 cell death, % at 20 µM. H2O2 injury protection, ATPLite, 2 h;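 active = compounds giving at least 50% protection of heart cells from peroxide-induced death in the single-dose screen, raw or plate-pattern-corrected value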;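 note: 0% = DMSO wells with peroxide and 100% = DMSO wells without peroxide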
UCH37 inh – inhibitors of human deubiquitinating enzyme UCH37 | purified proteasome/UCH37, Ub-AMC cleavage fluorescence | Q9Y5K5 | 330,000 compounds, 0.33% hits | inhibition, % (no concentration beside the values);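 active = mean inhibition over replicate wells above about 20%, limit read from the data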;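 note: 0% = compound-free wells with enzyme and 100% = wells lacking proteasome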
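Test system – human UCH37 enzyme supplied as purified proteasome complex · Incubation – 30 min preincubation with enzyme, 25 min cleavage at room temperature · Detection – AMC fluorescence from Ub-AMC cleavage, excitation 355 nm, emission 460 nm · Benchmarks – no-proteasome wells (full inhibition) and compound-free wells (no inhibition)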
aDG glyco conf – alpha-DG glycosylation activation, confirmation; Pro5-aDG cells, IIH6 AlphaLISA; scaled to LARGE-overexpressing B10 cells as 100%; 600 compounds, 17% hits; AID 651671; activation, % at 10 µM (by protocol); shares compounds with aDG glyco up;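 active = activation of at least 7% in one or more replicates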;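 note: cells exposed to compound for two days before detection; 0% = DMSO-treated Pro5 cells and 100% = DMSO-treated B10-LARGE cells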
An asterisk follows results filed as active.

What do the screens show for `CC1=NN(/C(=N/c2nnc(C)s2)Nc2ccccc2)[C@H](c2ccc(C)cc2)S1`?
UCH37 inh: 7

What do the screens show for `Cc1ccc(S(=O)(=O)Nc2ccccc2NS(=O)(=O)c2ccc(C)cc2)cc1`?
aDG glyco up: 0; H9c2 protect: -8

What do the screens show for `O=C(Nc1ccc(F)c(F)c1)c1ccc(F)c(S(=O)(=O)N2CCC3(CC2)OCCO3)c1`?
Beta2AR agonist: 4; PfG6PD inh: 3; aDG glyco up: 10*; HKDC1 inhibitor: -3; H9c2 protect: -20; UCH37 inh: 1; aDG glyco conf: 0

Results for CCNc1nc(SC(C)C(=O)OC)nc(N2CCOCC2)n1 (stereo not drawn) ?
Beta2AR agonist: 10; PfG6PD inh: 0; aDG glyco up: 66*; HKDC1 inhibitor: 0; H9c2 protect: -8; UCH37 inh: 2; aDG glyco conf: -1

Results for Cc1cc(C)n(-c2nc(SCCN3CCOCC3)c3c4c(sc3n2)CCCC4)n1 ?
Beta2AR agonist: 1; PfG6PD inh: 20; aDG glyco up: 2.6*; HKDC1 inhibitor: -7; H9c2 protect: 14; UCH37 inh: -2; aDG glyco conf: 2

Results for COCCn1c(SCC#N)nnc1-c1ccc(OC)cc1 ?
Beta2AR agonist: 14; PfG6PD inh: -30; aDG glyco up: 4.7*; HKDC1 inhibitor: -5; H9c2 protect: 3; UCH37 inh: -2; aDG glyco conf: 0

Results for CCC(=O)N1c2ccc(S(=O)(=O)N3CCN(c4ccc([N+](=O)[O-])cc4)CC3)cc2CC1C (stereo not drawn) ?
Beta2AR agonist: -7; PfG6PD inh: 6; aDG glyco up: 8.8*; HKDC1 inhibitor: -4; H9c2 protect: -7; UCH37 inh: 4; aDG glyco conf: 0

Results for Cc1scc(C(=O)NN=Cc2ccc(OC(C)C)cc2)c1C ?
UCH37 inh: 4

How did C=CCc1c(C)nc(C)nc1N/N=C/c1ccc(N(C)C)cc1 do in these assays?
Beta2AR agonist: 1; PfG6PD inh: 26; aDG glyco up: 6.3*; HKDC1 inhibitor: 2; H9c2 protect: 2; aDG glyco conf: 0

Results for CC(C)Oc1ccc(OCCCN2CCCCCC2)cc1 ?
Beta2AR agonist: -4; PfG6PD inh: 9; aDG glyco up: 5.2*; HKDC1 inhibitor: -5; H9c2 protect: 9; UCH37 inh: 0; aDG glyco conf: 13*

Results for Cc1ccc(SCc2cc(=O)[nH]c(N=C(N)Nc3cccc4ccccc34)n2)cc1 ?
UCH37 inh: 2

How did Cc1ccc(C(=O)c2c3ccccc3[n+]([O-])n2CCC(=O)O)cc1 do in these assays?
Beta2AR agonist: 2; PfG6PD inh: -12; aDG glyco up: 0; HKDC1 inhibitor: 6; H9c2 protect: 2; UCH37 inh: 1

What do the screens show for `Cc1cc(C)n(-c2nc(NCCN(C)C)c3c4c(sc3n2)COC(C)(C)C4)n1`?
Beta2AR agonist: 11; PfG6PD inh: 13; aDG glyco up: 1; HKDC1 inhibitor: 2; H9c2 protect: 7; UCH37 inh: -3

Results for COc1ccc(NC(=O)Cn2c(C)cc(=O)c3ccccc32)cc1 ?
Beta2AR agonist: 1; PfG6PD inh: 5; aDG glyco up: 7.8*; HKDC1 inhibitor: 7; H9c2 protect: -22; UCH37 inh: 3; aDG glyco conf: 0

What do the screens show for `COc1ccc(-c2nn(-c3ccccc3)cc2C2CC(c3cccs3)=NN2C(=O)CCCC(=O)O)cc1` (stereo not drawn)?
Beta2AR agonist: -5; PfG6PD inh: -10; aDG glyco up: 0; HKDC1 inhibitor: 14; H9c2 protect: 1; UCH37 inh: -1

What do the screens show for `O=C(CCN1N=C(c2ccccc2)CCC1=O)NC1CCCC1`?
Beta2AR agonist: 1; PfG6PD inh: 12; aDG glyco up: 3.0*; HKDC1 inhibitor: -6; H9c2 protect: -3; UCH37 inh: 2; aDG glyco conf: -1

Results for O=C(NN=Cc1ccc([N+](=O)[O-])s1)C(O)c1ccccc1 (stereo not drawn) ?
UCH37 inh: 11

How did S=c1[nH]nc(-c2ccccn2)n1N=Cc1cccs1 do in these assays?
UCH37 inh: 5

Results for COc1ccc(N2C(=O)CC(S/C(N)=N/N=C(C)c3cccs3)C2=O)cc1 (stereo not drawn) ?
UCH37 inh: 4

Results for Cc1ccc(-n2[nH]c3c4c(ccc3c2=O)C(=O)c2ccccc2C4=O)cc1 ?
Beta2AR agonist: 12; PfG6PD inh: -2; aDG glyco up: 0; HKDC1 inhibitor: -7; H9c2 protect: -9; UCH37 inh: 2

Results for CCCCN(CC)CCCNC(=O)c1cn(CC)c2ccc(S(=O)(=O)N3CCc4ccccc4C3)cc2c1=O ?
Beta2AR agonist: 18; PfG6PD inh: 14; aDG glyco up: 8.5*; HKDC1 inhibitor: -3; H9c2 protect: -14; UCH37 inh: 8; aDG glyco conf: 2

Results for O=C(c1ccccc1OC(F)F)N1CCN(S(=O)(=O)c2ccc3c(c2)OCCCO3)CC1 ?
Beta2AR agonist: 4; PfG6PD inh: -13; aDG glyco up: 14*; HKDC1 inhibitor: -1; H9c2 protect: -5; UCH37 inh: 3; aDG glyco conf: 0

How did CC(C)Oc1cc(F)ccc1-c1cc(C(=O)Nc2ccc(C(C)C)cc2)[nH]n1 do in these assays?
aDG glyco up: 12*; H9c2 protect: -15; aDG glyco conf: 0

How did COc1cc(/C=C2/SC(N)=NC2=O)ccc1Oc1ccc([N+](=O)[O-])cc1[N+](=O)[O-] do in these assays?
Beta2AR agonist: -5; PfG6PD inh: 16; aDG glyco up: 3; HKDC1 inhibitor: -4; H9c2 protect: -7; UCH37 inh: 5

How did C=CCNC(=S)NN=C(C)c1ccccn1 do in these assays?
UCH37 inh: 4

How did Cc1nc2cc(NC(=O)c3ccc([N+](=O)[O-])s3)ccc2s1 do in these assays?
Beta2AR agonist: 0; PfG6PD inh: 8; aDG glyco up: 11*; HKDC1 inhibitor: 5; H9c2 protect: -3; UCH37 inh: 0; aDG glyco conf: 5.1*

How did CC(=NOCC(=O)OCC(=O)N(Cc1ccccc1)C(C)(C)C)c1ccc2c(c1)OCO2 do in these assays?
UCH37 inh: 3

How did N#Cc1ccsc1NC(=O)c1cccc(-n2cnnn2)c1 do in these assays?
Beta2AR agonist: 4; PfG6PD inh: 26; aDG glyco up: 11*; HKDC1 inhibitor: 1; H9c2 protect: 7; UCH37 inh: 4; aDG glyco conf: 7.1*
